The source made the active and inactive calls. No cut-off for these calls is given here.

Experimental findings from ChEMBL document CHEMBL1944513, “Synthesis of novel 2-mercapto benzothiazole and 1,2,3-triazole based bis-heterocycles: their anti-inflammatory and anti-nociceptive activities” (Eur J Med Chem, 2012) are described below.

The first data set concerns Rattus norvegicus. The data set can be described thus: Ulcerogenicity in Albino Wistar rat assessed as gastric ulceration at 30 mg/kg, po relative to untreated control. Also on record: dose 30 mg/kg, route oral. Format: toxicity, organism-based, Stomach. The conditions noted are these: in vivo. The method in brief:
(§1)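 Oral dosing at three times the anti-inflammatory dose: ibuprofen 30 mg/kg or equimolar test compound. Three animals per group, sacrificed afterwards. Stomach wall sections stained with haematoxylin-eosin and examined at 10x and 40x for mucosal, submucosal and epithelial damage.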
With `CC(C)Cc1ccc(C(C)C(=O)O)cc1` (stereo unspecified) [IBUPROFEN], the Activity entry was “Toxic”.

Another data set has as its system Rattus norvegicus. Nature of the data set: Ulcerogenicity in Albino Wistar rat assessed as gastric ulceration at equimolar dosage of Ibuprofen 30 mg/kg, po relative to control. Format: toxicity, organism-based, Stomach. The arrangement: dose 30 mg/kg, route oral. The conditions noted are these: in vivo. The method in brief: as §1
For `Brc1ccc(-n2cc(CSc3nc4ccccc4s3)nn2)cc1`, the Activity result was “Non-toxic”.

As to `Clc1ccccc1-n1cc(CSc2nc3ccccc3s2)nn1`, the Activity result is given as “Non-toxic”.

`Fc1ccc(-n2cc(CSc3nc4ccccc4s3)nn2)cc1`: the Activity result is “Non-toxic”.

As to `O=[N+]([O-])c1ccc(-n2cc(CSc3nc4ccccc4s3)nn2)cc1`, the Activity result is “Non-toxic”.

A further data set relates to Rattus norvegicus. The data set can be described thus: Antiinflammatory activity in Albino Wistar rat assessed as inhibition of carrageenan-induced paw edema at equimolar dosage of Ibuprofen 10 mg/kg, po administered 1 hr before carrageenan challenge measured after 5 hrs by plethysmometer.
Conditions: not given
Format: functional. The method, boiled down:
(§2)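 Rats fasted 14 h with water only. Compounds given orally at dose equimolar to ibuprofen (10 mg/kg p.o.) 1 h before subplantar injection of 0.1 ml freshly prepared 1% carrageenan in saline into right hind paw. Control received 0.1 ml 0.9% saline orally. Change in paw volume (ml) at 3 and 5 h; % inhibition; one-way ANOVA with Dunnett's test.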
(In general: In the carrageenan paw model, swelling and tenderness develop within hours.)
For orientation: inhibition in vivo means the drop in the measured response relative to a control, in per cent. Take `CC1(C)OCC(Cn2cc(CSc3nc4ccccc4s3)nn2)O1` (stereo unspecified): the inhibition in vivo worked out at 49%.

For the molecule `Brc1ccc(-n2cc(CSc3nc4ccccc4s3)nn2)cc1`, the inhibition in vivo is 59.2%.

Take `O=[N+]([O-])c1cccc(-n2cc(CSc3nc4ccccc4s3)nn2)c1`: the inhibition in vivo is 21.5%.

As for `c1cncc(-n2cc(CSc3nc4ccccc4s3)nn2)c1`, the inhibition in vivo was determined as 56%.

On to `Cc1ccccc1-n1cc(CSc2nc3ccccc3s2)nn1`, for which the inhibition in vivo came out at 43.4%.

For the molecule `Clc1cccc(-n2cc(CSc3nc4ccccc4s3)nn2)c1`, the inhibition in vivo is 39.6%.

Consider `CC1(C)O[C@H]2OC(Cn3cc(CSc4nc5ccccc5s4)nn3)[C@@H]3OC(C)(C)O[C@@H]3[C@@H]2O1` (stereo partly specified), for which the inhibition in vivo was determined as 56.6%.

Regarding `c1ccc(-n2cc(CSc3nc4ccccc4s3)nn2)cc1`, the inhibition in vivo came to 32.1%.

Take `Clc1ccc(-n2cc(CSc3nc4ccccc4s3)nn2)cc1`: the inhibition in vivo was 43.4%.

Take `Clc1ccccc1-n1cc(CSc2nc3ccccc3s2)nn1`: the inhibition in vivo was determined as 78.1%.

Take `CCOc1ccc(-n2cc(CSc3nc4ccccc4s3)nn2)cc1`: the inhibition in vivo amounted to 34%.

For the molecule `O[C@@H]1[C@H](O)[C@@H](O)OC(Cn2cc(CSc3nc4ccccc4s3)nn2)[C@@H]1O` (stereo partly specified), the inhibition in vivo was 60.4%.

For `Fc1ccc(-n2cc(CSc3nc4ccccc4s3)nn2)cc1`, the inhibition in vivo worked out at 81.1%.

On to `O=[N+]([O-])c1ccc(-n2cc(CSc3nc4ccccc4s3)nn2)cc1`, for which the inhibition in vivo was determined as 65.5%.

In the case of `OCC(O)Cn1cc(CSc2nc3ccccc3s2)nn1` (stereo unspecified), the inhibition in vivo amounted to 52.8%.

System in a further data set: not listed separately
The data set can be described thus: Selectivity ratio of IC50 for human recombinant COX2 to IC50 for ram seminal vesicle COX1. Format: tissue-based.
Conditions: not given
The method in brief: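 COX-1 and COX-2 purified chromatographically. Peroxidase read-out from TMPD oxidation during PGG2 to PGH2 reduction. Mix: 100 mM Tris-HCl pH 8.0, hematin, 3 mM EDTA, […], test compound; 1 min preincubation at 25 °C; started with arachidonic acid plus TMPD. Rate from absorbance rise at 603 nm over first 25 s. Ratio is IC50 COX-2/IC50 COX-1.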
As for `O=[N+]([O-])c1cccc(-n2cc(CSc3nc4ccccc4s3)nn2)c1`, the Ratio IC50 is 5.21.

Consider `Cc1ccc(-c2cc(C(F)(F)F)nn2-c2ccc(S(N)(=O)=O)cc2)cc1`, for which the Ratio IC50 is 0.0028.

Take `CC1(C)O[C@H]2OC(Cn3cc(CSc4nc5ccccc5s4)nn3)[C@@H]3OC(C)(C)O[C@@H]3[C@@H]2O1` (stereo partly specified): the Ratio IC50 worked out at 1.53.

On to `Clc1ccc(-n2cc(CSc3nc4ccccc4s3)nn2)cc1`, for which the Ratio IC50 is 14.9.

In the case of `Fc1ccc(-n2cc(CSc3nc4ccccc4s3)nn2)cc1`, the Ratio IC50 was 0.441.

For another data set, the system named is Mus musculus. The data set can be described thus: Analgesic activity in mouse assessed as inhibition of acetic acid-induced writhing at 10 mg/kg, po administered 30 mins before to acetic acid challenge measured for 20 mins relative to control. The data set is classed as functional, organism-based. The arrangement: dose 10 mg/kg.
Conditions: not given
The method in brief: (§3)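 Writhing induced in mice by intraperitoneal 0.6% (v/v) acetic acid (80 mg/kg). Compounds given orally at dose equimolar to ibuprofen 10 mg/kg, 30 min before stimulus; ibuprofen 10 mg/kg orally as reference. Six animals per group.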
On the technique in general: Writhing tests count abdominal constrictions after an irritant is injected.
Regarding `CC(C)Cc1ccc(C(C)C(=O)O)cc1` (stereo unspecified) [IBUPROFEN], the inhibition result is “Active”.

The test system of a further data set is Mus musculus. Nature of the data set: Ulcerogenicity in mouse assessed as gastric ulceration at equimolar dosage of Ibuprofen 30 mg/kg, po relative to control. The data set is classed as toxicity, organism-based, Stomach. The arrangement: dose 30 mg/kg, route oral. The conditions noted are these: in vivo.
Turning to `Brc1ccc(-n2cc(CSc3nc4ccccc4s3)nn2)cc1`, the Activity entry is reported as “Non-toxic”.

As for `Clc1ccccc1-n1cc(CSc2nc3ccccc3s2)nn1`, the Activity result was “Non-toxic”.

`Fc1ccc(-n2cc(CSc3nc4ccccc4s3)nn2)cc1`: the Activity entry is on record as “Non-toxic”.

Consider `O=[N+]([O-])c1ccc(-n2cc(CSc3nc4ccccc4s3)nn2)cc1`, for which the Activity entry was “Non-toxic”.

In another data set the test system is Rattus norvegicus. The data set can be described thus: Antiinflammatory activity in Albino Wistar rat assessed as inhibition of carrageenan-induced paw edema at equimolar dosage of Ibuprofen 10 mg/kg, po administered 1 hr before carrageenan challenge measured after 3 hrs by plethysmometer. Format: functional.
Conditions: not given
The method, boiled down:
as §2
For the molecule `CC1(C)OCC(Cn2cc(CSc3nc4ccccc4s3)nn2)O1` (stereo unspecified), the inhibition in vivo was 53.3%.

Take `Brc1ccc(-n2cc(CSc3nc4ccccc4s3)nn2)cc1`: the inhibition in vivo came to 75%.

In the case of `O=[N+]([O-])c1cccc(-n2cc(CSc3nc4ccccc4s3)nn2)c1`, the inhibition in vivo amounted to 11.7%.

Take `c1cncc(-n2cc(CSc3nc4ccccc4s3)nn2)c1`: the inhibition in vivo came out at 64%.

For the molecule `Cc1ccccc1-n1cc(CSc2nc3ccccc3s2)nn1`, the inhibition in vivo was 47.3%.

On to `Clc1cccc(-n2cc(CSc3nc4ccccc4s3)nn2)c1`, for which the inhibition in vivo stood at 35%.

On to `CC1(C)O[C@H]2OC(Cn3cc(CSc4nc5ccccc5s4)nn3)[C@@H]3OC(C)(C)O[C@@H]3[C@@H]2O1` (stereo partly specified), for which the inhibition in vivo was found to be 59.7%.

As to `c1ccc(-n2cc(CSc3nc4ccccc4s3)nn2)cc1`, the inhibition in vivo came out at 46.7%.

As for `Clc1ccc(-n2cc(CSc3nc4ccccc4s3)nn2)cc1`, the inhibition in vivo amounted to 50%.

Turning to `Clc1ccccc1-n1cc(CSc2nc3ccccc3s2)nn1`, the inhibition in vivo came out at 83.3%.

On to `CCOc1ccc(-n2cc(CSc3nc4ccccc4s3)nn2)cc1`, for which the inhibition in vivo turned out to be 38.3%.

For `O[C@@H]1[C@H](O)[C@@H](O)OC(Cn2cc(CSc3nc4ccccc4s3)nn2)[C@@H]1O` (stereo partly specified), the inhibition in vivo worked out at 63.3%.

Consider `Fc1ccc(-n2cc(CSc3nc4ccccc4s3)nn2)cc1`, for which the inhibition in vivo was 77.8%.

Consider `O=[N+]([O-])c1ccc(-n2cc(CSc3nc4ccccc4s3)nn2)cc1`, for which the inhibition in vivo turned out to be 75%.

On to `OCC(O)Cn1cc(CSc2nc3ccccc3s2)nn1` (stereo unspecified), for which the inhibition in vivo was determined as 56.7%.

A further data set relates to Rattus norvegicus. Nature of the data set: Antiinflammatory activity in Albino Wistar rat assessed as inhibition of carrageenan-induced paw edema at 10 mg/kg, po administered 1 hr before carrageenan challenge measured after 3 hrs by plethysmometer. Format: functional.
Conditions: not given
The method in brief:
as §2
Take `CC(C)Cc1ccc(C(C)C(=O)O)cc1` (stereo unspecified) [IBUPROFEN]: the inhibition in vivo at 10 mg/kg stood at 69.5%.

In the next data set the test system is Rattus norvegicus. The data set can be described thus: Antiinflammatory activity in Albino Wistar rat assessed as inhibition of carrageenan-induced paw edema at equimolar dosage of Ibuprofen 10 mg/kg, po administered 1 hr before carrageenan challenge by plethysmometer. Format: functional, organism-based. The arrangement: dose 10 mg/kg. The conditions noted are these: TDE = time-dependent effect, at 10 mg/kg. The method in brief:
as §2
For the molecule `Brc1ccc(-n2cc(CSc3nc4ccccc4s3)nn2)cc1`, the inhibition result is “tde”.

For the molecule `Clc1ccccc1-n1cc(CSc2nc3ccccc3s2)nn1`, the inhibition entry was “tde”.

Consider `Fc1ccc(-n2cc(CSc3nc4ccccc4s3)nn2)cc1`, for which the inhibition entry is “tde”.

Regarding `O=[N+]([O-])c1ccc(-n2cc(CSc3nc4ccccc4s3)nn2)cc1`, the inhibition result is “tde”.

A further data set has as its system Mus musculus. Nature of the data set: Analgesic activity in mouse assessed as inhibition of acetic acid-induced writhing at equimolar dosage of Ibuprofen 10 mg/kg, po administered 30 mins before to acetic acid challenge measured for 20 mins relative to control. The data set is classed as functional, organism-based. Also on record: dose 10 mg/kg. The conditions noted are these: at 10 mg/kg. The method in brief: as §3
For the molecule `Brc1ccc(-n2cc(CSc3nc4ccccc4s3)nn2)cc1`, the inhibition result is “Active”.

Regarding `Clc1ccccc1-n1cc(CSc2nc3ccccc3s2)nn1`, the inhibition result is “Active”.

Regarding `Fc1ccc(-n2cc(CSc3nc4ccccc4s3)nn2)cc1`, the inhibition result is “Active”.

Regarding `O=[N+]([O-])c1ccc(-n2cc(CSc3nc4ccccc4s3)nn2)cc1`, the inhibition result is “Active”.

The next data set has as its system Rattus norvegicus. Nature of the data set: Antiinflammatory activity in Albino Wistar rat assessed as inhibition of carrageenan-induced paw edema at 10 mg/kg, po administered 1 hr before carrageenan challenge measured after 5 hrs by plethysmometer.
Conditions: not given
Format: functional. The method in brief: as §2
On to `CC(C)Cc1ccc(C(C)C(=O)O)cc1` (stereo unspecified) [IBUPROFEN], for which the inhibition in vivo at 10 mg/kg was found to be 71.7%.

A further data set concerns Mus musculus. The data set can be described thus: Ulcerogenicity in mouse assessed as gastric ulceration at 30 mg/kg, po relative to untreated control. Also on record: dose 30 mg/kg, route oral. The conditions noted are these: in vivo. Format: toxicity, organism-based, Stomach.
Consider `CC(C)Cc1ccc(C(C)C(=O)O)cc1` (stereo unspecified) [IBUPROFEN], for which the Activity entry is “Toxic”.
